Laboratory results from paper PMC7339641 (Molecular imaging and biology, 2018).

What was measured:
[1] = tested on: HER3; conditions: human, in vivo; cited from earlier work
[2] = tested on: MDA-MB-453 cells; experiment: Fluorescent microscopy of peptide binding, MDA-MB-453; type: cell-based, human; conditions: fixed cells, peptide 250 nM, 1 h room temperature, neutravidin-AlexaFluor488
Summary of the method: (§1)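 Cells fixed in 10 % formalin and dried onto slides overnight. Rehydrated in TBS, then blocked with 2 % BSA in TBS for 1 h. Biotinylated test peptide at 250 nM in 0.1 % TBST for 1 h at room temperature, then 3× washes with 0.1 % TBST. Neutravidin-AlexaFluor488 for 1 h at room temperature. Mounted in DAPI-containing medium and imaged on an inverted microscope.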

[3] = tested on: HCC-1954 cells; experiment: Fluorescent microscopy of peptide binding, HCC-1954; type: cell-based; conditions: fixed cells, peptide 250 nM, 1 h room temperature, neutravidin-AlexaFluor488
Summary of the method: as §1

Molecule | specific accumulation measured by tumor-to-blood ratio [1] | binding by fluorescent microscopy, MDA-MB-453 [2] | binding by fluorescent microscopy, HCC-1954 [3]
^64Cu-labeled DOTA-conjugated patritumab: 64Cu-labeled DOTA conjugate of the anti-HER3 antibody patritumab | approximately 1 | – | –
CC(C)C[C@@H]1NC(=O)[C@@H](NC(=O)CNC(=O)CNC(=O)CNC(=O)CCCC[C@@H]2SC[C@@H]3NC(=O)N[C@@H]32)CSSC[C@@H](C(=O)O)NC(=O)[C@H](CO)NC(=O)[C@H](CCCNC(=N)N)NC(=O)[C@H](Cc2ccccc2)NC(=O)[C@H](CCCCN)NC(=O)[C@H]([C@@H](C)O)NC(=O)[C@@H]2CCCN2C1=O [biotinylated-HER3P1] | – | high binding | almost no visualization
